The values that follow come from publication PMC9394215 (Journal for Immunotherapy of Cancer, 2022).

Molecules are shown by their SMILES.

For this test, the target named is T1, human CD39 (Homo sapiens, UniProt P49961).
T1 sequence (P49961 1-510): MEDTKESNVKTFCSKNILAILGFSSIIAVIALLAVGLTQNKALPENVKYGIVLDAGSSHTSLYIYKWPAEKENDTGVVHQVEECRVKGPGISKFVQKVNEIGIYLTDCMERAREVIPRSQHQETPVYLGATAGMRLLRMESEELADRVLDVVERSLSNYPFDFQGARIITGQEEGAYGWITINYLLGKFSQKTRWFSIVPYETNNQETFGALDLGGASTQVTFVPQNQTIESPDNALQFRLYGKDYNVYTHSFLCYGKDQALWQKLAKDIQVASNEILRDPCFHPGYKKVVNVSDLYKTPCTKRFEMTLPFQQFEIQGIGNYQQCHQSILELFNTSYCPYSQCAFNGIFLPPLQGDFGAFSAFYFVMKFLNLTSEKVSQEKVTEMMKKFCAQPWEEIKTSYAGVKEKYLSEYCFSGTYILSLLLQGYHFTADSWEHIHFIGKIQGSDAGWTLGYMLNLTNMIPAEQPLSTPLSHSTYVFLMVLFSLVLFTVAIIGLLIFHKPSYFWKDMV
The format is biochemical. The settings on record: for inhibition of CD39 (in words): library screen at 10 µM, figure 3. The method, boiled down:
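CD39 came from human umbilical cord membranes (50.0 ng protein per well). Substrate was 50 µM ATP in 10 mM HEPES, 2 mM CaCl2, 1 mM MgCl2, pH 7.4, with ≤2% DMSO. Enzyme and test compound were preincubated 5 min at 37°C; reaction ran 15 min at 37°C. Malachite green/molybdate was added and A600 read after 20 min at 25°C, minus a heat-denatured enzyme blank. Screening was at 10 µM; curves spanned 0.1–300 µM; n=3.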

As to `CCc1cc2c(cc1N1CCC(N3CCOCC3)CC1)C(C)(C)c1[nH]c3cc(C#N)ccc3c1C2=O` [alectinib, Alectinib], the “inhibition of CD39 (in words)” value is listed as “did not inhibit”. As to `C[C@@H](Oc1cc(-c2cnn(C3CCNCC3)c2)cnc1N)c1c(Cl)ccc(F)c1Cl` [critozinib, Crizotinib], the “inhibition of CD39 (in words)” value is on record as “did not inhibit”.

By inhibition is commonly meant how much of the control response was suppressed. As for `Cc1ccc(C(=O)Nc2ccc(CN3CCN(C)CC3)c(C(F)(F)F)c2)cc1C#Cc1cnc2cccnn12` [ponatinib, Ponatinib], the inhibition at 10 µM (read-out: inhibition of human CD39) is 33%.
